One series has as its system MX1. In words: Antiproliferative activity against human MX1 cells incubated over 72 hrs by Cell Titre Glo luminescence assay. The class given is functional, cell-based. To be noted: MX1, 72 h. A digest of the protocol:
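Triple-negative breast cancer line MX-1 grown 3 days with compound. Proliferation read with the CellTiter-Glo kit. EC50 is the mean of two measurements.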

Series [1] has as its target Bromodomain and WD repeat-containing protein 1 (Homo sapiens, UniProt Q9NSI6). In words: Inhibition of human WDR9 bromodomain 2 (A1310 to E1430 residues) expressed in bacterial expression system by BROMOscan assay.
For a further series, the system named is Liver. In words: Unbound intrinsic clearance in mouse liver microsomes. The class given is ADME, microsome. On the technique in general: Liver microsomes are vesicles of endoplasmic reticulum, rich in cytochrome P450 enzymes.
For the next series, the system named is Plasma. In words: Unbound clearance in mouse plasma at 3 mg/kg, iv. The class given is ADME, organism-based. Particulars: in vivo.
Series [2] deals with Bromodomain-containing protein 2 (Homo sapiens, UniProt P25440). In words: Binding affinity to BRD2 BD1-BD2 (G73 to A560 residues) (unknown origin) after 1 hr by Alexa-647-conjugated probe based TR-FRET assay. (Time-resolved FRET reads energy transfer from a long-lived donor to a nearby acceptor.)
Bromodomain-containing protein 2, sequence (P25440 whole entry, the tested form may be a part): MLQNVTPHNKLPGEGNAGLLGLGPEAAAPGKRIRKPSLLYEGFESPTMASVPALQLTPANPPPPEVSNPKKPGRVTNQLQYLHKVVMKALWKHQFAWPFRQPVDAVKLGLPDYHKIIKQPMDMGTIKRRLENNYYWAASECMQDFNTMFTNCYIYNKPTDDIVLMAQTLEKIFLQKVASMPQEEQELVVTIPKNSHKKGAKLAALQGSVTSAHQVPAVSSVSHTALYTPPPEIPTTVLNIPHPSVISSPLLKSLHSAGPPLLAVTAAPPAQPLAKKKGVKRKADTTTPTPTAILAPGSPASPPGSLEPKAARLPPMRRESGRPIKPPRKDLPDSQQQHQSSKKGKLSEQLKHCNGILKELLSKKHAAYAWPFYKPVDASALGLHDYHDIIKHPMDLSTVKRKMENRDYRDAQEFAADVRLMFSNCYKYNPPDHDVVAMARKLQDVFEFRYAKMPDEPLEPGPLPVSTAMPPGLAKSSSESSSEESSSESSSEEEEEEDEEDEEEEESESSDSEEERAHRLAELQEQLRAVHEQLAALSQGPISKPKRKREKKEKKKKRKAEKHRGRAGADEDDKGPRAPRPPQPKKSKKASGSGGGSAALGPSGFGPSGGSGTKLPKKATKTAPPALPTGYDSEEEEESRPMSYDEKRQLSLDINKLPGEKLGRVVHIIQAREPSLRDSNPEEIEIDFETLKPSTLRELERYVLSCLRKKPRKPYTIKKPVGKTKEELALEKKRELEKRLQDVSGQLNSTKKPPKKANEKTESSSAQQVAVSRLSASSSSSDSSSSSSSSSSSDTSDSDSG
Series [3] concerns the target T1, E3 ubiquitin-protein ligase TRIM33 (Homo sapiens, UniProt Q9UPN9).
T1 sequence (Q9UPN9 whole entry): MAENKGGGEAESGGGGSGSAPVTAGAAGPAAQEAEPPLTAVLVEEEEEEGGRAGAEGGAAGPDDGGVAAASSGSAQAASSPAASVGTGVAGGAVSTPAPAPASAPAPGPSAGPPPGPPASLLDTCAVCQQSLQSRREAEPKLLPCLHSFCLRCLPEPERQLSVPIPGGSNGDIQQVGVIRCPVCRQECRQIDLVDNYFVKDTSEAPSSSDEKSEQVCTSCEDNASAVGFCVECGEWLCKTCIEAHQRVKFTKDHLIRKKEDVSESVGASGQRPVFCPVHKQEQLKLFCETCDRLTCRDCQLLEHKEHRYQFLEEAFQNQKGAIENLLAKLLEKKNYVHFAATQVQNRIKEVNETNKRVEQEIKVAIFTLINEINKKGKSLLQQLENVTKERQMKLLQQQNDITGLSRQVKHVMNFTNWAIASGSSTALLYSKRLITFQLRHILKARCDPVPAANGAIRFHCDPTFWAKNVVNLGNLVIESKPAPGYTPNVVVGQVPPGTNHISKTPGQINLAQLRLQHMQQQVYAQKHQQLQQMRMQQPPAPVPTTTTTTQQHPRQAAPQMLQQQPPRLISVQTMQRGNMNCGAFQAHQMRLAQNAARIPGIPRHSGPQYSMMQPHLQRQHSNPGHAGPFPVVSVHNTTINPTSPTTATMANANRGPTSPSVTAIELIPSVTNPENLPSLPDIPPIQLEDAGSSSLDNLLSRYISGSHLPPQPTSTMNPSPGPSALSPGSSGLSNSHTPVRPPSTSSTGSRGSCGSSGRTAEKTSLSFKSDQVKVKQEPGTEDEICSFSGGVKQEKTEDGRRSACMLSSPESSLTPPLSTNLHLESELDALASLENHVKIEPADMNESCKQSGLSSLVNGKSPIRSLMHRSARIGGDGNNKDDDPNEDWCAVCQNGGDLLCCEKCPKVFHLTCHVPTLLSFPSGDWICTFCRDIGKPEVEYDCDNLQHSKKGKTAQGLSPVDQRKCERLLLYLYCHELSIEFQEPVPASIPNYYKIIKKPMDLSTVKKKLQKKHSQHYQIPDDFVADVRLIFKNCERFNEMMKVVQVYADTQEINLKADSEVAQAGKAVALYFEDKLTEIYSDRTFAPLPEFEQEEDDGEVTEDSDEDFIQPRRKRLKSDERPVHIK
In words: Inhibition of human TRIM33-phd-bromo (D882 to A1087 residues) expressed in bacterial expression system by BROMOscan assay.

In series [4] the target is Bromodomain-containing protein 3 (Homo sapiens, UniProt Q15059). In words: Binding affinity to BRD3 BD1-BD2 (P24 to P416 residues) (unknown origin) after 1 hr by Alexa-647-conjugated probe based TR-FRET assay.
Series [5] in a line: Permeability of the compound. It counts as physicochemical. Particulars: not told; read-out: permeability.
The target of series [6] is T2, Bromodomain-containing protein 4 (Homo sapiens, UniProt O60885). In words: Binding affinity to BRD4 BD1 (K57 to E168 residues) (unknown origin) after 1 hr by Alexa-647-conjugated probe based TR-FRET assay.
Series [7] has as its target Bromodomain adjacent to zinc finger domain protein 2A (Homo sapiens, UniProt Q9UIF9). In words: Inhibition of human BAZ2A (M1792 to L1905 residues) expressed in bacterial expression system by BROMOscan assay.
The next series deals with Mus musculus. In words: Unbound AUC in mouse at 10 mg/kg, po. The class given is ADME, organism-based. Particulars: in vivo.
The target of the next series is Protein polybromo-1 (Homo sapiens, UniProt Q86U86). In words: Inhibition of human PBRM1 bromodomain 2 (S178 to E291 residues) expressed in bacterial expression system by BROMOscan assay.
The target in series [8] is T2, Bromodomain-containing protein 4. In words: Binding affinity to BRD4 BD2 (E352 to M457 residues) (unknown origin) expressed in Escherichia coli BL21 (DE3) after 1 hr by Alexa-647-conjugated probe based TR-FRET assay.
For series [9] the target is unchanged. In words: Inhibition of BRD4 (unknown origin) expressed in human H1299 cells co-expressing HPV16-LCR/E2 after 24 hrs by Bright Glo-luciferase reporter gene assay. The class given is cell-based. In short, it runs like this:
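Target-engagement reporter in an H1299-derived line carrying a stably integrated E2 expression cassette and an HPV-LCR-driven luciferase reporter. The read-out is BRD4-dependent E2-mediated transcriptional repression. EC50 is the mean of two measurements.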
For orientation: In a reporter assay the amount or activity of a reporter protein is the signal.

Bromodomain adjacent to zinc finger domain protein 2A, sequence (Q9UIF9 whole entry, the tested form may be a part): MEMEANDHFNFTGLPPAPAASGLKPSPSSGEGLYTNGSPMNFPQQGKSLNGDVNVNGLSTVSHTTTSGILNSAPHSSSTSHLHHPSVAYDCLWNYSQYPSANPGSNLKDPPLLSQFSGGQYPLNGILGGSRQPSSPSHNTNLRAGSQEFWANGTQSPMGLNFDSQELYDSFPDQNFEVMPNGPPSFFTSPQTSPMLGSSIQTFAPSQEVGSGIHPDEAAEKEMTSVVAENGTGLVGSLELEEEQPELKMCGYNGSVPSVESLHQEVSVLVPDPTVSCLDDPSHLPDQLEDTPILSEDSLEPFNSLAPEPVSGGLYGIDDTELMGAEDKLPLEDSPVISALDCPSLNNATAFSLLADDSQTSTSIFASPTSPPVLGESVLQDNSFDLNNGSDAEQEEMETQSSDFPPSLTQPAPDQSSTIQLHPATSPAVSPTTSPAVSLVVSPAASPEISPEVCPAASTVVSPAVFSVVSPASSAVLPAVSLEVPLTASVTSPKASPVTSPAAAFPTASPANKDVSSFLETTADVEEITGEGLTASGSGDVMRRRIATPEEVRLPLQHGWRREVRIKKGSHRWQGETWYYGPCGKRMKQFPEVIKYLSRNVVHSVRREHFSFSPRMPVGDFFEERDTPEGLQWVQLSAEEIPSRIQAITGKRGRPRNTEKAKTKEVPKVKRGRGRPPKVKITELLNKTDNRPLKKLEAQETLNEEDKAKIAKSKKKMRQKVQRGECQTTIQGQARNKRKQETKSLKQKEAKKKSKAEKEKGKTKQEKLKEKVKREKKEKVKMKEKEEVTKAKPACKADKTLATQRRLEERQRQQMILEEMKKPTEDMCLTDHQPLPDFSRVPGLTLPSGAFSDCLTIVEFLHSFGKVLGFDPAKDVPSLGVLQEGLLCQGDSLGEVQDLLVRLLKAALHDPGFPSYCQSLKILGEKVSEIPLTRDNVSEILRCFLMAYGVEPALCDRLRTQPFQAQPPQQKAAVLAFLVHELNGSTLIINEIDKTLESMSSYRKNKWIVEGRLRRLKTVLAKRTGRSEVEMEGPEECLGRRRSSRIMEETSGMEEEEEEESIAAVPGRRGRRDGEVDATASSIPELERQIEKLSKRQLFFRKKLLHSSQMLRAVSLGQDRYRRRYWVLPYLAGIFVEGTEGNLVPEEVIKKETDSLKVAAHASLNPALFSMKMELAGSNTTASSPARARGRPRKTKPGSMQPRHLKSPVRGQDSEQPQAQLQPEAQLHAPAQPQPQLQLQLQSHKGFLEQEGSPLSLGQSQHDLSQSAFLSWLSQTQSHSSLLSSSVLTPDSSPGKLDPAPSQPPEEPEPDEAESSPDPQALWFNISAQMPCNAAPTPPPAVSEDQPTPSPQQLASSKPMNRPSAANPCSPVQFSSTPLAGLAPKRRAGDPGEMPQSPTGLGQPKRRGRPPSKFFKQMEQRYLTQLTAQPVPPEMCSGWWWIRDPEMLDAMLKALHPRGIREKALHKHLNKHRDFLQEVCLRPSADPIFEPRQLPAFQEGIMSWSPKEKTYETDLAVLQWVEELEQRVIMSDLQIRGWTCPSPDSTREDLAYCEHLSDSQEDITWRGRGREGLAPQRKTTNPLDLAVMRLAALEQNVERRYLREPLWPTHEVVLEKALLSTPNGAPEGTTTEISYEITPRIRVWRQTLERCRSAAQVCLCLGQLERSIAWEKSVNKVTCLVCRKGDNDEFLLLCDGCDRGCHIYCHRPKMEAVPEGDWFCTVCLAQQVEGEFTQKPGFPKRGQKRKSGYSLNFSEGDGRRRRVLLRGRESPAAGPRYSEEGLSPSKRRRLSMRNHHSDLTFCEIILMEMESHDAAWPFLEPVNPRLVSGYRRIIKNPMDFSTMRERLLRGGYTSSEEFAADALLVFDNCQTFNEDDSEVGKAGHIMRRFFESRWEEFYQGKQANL
Bromodomain and WD repeat-containing protein 1, sequence (Q9NSI6 whole entry, the tested form may be a part): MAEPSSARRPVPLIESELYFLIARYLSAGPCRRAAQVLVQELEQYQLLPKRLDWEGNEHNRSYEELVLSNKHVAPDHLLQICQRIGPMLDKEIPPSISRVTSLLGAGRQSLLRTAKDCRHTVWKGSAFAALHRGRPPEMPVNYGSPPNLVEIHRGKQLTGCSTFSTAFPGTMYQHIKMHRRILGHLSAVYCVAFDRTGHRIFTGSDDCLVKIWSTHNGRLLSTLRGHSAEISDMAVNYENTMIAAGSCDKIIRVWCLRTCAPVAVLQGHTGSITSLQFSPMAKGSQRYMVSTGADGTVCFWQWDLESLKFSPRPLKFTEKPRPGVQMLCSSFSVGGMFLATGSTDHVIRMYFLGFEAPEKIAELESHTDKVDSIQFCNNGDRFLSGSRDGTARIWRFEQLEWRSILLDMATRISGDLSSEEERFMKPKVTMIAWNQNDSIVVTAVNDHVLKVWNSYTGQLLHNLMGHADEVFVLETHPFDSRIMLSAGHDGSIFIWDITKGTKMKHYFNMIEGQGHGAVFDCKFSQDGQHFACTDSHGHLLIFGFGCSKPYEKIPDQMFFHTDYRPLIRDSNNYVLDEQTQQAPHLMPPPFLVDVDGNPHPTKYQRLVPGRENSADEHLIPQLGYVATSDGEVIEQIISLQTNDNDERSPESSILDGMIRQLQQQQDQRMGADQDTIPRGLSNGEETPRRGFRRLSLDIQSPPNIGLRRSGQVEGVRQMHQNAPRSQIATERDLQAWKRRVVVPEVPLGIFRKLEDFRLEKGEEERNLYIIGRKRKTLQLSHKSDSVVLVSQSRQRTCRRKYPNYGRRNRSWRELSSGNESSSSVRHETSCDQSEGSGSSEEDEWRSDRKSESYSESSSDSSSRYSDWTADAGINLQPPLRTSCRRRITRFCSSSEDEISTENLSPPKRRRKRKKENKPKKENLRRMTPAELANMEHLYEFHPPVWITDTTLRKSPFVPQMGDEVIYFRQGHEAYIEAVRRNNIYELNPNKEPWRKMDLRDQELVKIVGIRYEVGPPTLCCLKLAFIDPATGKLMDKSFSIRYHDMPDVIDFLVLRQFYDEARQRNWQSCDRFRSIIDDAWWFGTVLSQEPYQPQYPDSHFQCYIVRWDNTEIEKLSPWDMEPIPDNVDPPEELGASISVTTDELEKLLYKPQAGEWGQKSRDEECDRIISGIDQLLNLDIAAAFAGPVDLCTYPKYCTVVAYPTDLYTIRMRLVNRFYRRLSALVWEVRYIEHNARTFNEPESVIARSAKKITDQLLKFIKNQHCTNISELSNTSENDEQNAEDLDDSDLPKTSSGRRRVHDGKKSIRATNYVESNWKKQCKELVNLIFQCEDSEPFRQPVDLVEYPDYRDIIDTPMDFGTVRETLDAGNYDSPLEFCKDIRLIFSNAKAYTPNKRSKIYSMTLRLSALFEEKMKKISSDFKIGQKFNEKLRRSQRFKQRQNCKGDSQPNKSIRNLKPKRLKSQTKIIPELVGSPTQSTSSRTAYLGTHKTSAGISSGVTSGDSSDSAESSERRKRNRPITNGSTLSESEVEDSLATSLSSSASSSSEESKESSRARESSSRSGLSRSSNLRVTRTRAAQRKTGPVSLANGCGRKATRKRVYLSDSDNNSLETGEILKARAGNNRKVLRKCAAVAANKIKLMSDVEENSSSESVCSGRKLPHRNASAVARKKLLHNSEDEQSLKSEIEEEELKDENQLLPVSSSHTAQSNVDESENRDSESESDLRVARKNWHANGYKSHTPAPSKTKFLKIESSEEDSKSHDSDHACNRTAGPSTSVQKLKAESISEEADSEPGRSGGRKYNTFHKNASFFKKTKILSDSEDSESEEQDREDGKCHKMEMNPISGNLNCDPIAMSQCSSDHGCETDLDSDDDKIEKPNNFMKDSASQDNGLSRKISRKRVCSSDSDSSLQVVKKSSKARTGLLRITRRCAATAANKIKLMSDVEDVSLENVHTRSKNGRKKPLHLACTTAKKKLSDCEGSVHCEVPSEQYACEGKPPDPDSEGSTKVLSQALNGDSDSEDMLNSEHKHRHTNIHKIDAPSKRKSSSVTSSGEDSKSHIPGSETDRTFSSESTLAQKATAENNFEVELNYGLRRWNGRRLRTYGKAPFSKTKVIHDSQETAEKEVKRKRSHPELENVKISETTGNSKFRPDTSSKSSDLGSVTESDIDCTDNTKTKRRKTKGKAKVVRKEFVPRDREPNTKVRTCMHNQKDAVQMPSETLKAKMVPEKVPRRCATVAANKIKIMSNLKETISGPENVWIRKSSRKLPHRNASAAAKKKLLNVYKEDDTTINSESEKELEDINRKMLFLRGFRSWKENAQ

The EC50 is the concentration needed to bring the measured effect to its halfway point. For orientation: IC50 means the point on the concentration scale where inhibition reaches its midpoint. High values mean lower potency, low ones higher potency. One may read the Ki as the dissociation constant of the complex between target and ligand, obtained from inhibition or displacement. A high value points to weaker binding. Take `Cc1[nH]c(-c2cc(S(C)(=O)=O)ccc2Oc2ccc(F)cc2F)c2c1C(=O)NCC2`: the EC50 in the series with MX1 worked out at 0.9 µM; in series [9], 0.29 µM. Moreover, the half-maximal inhibitory concentration (IC50) (in series [1]; in series [3]; in series [7]; against Protein polybromo-1) was above 10 µM each time. Moreover, the CL free is below 115 mL/min/kg in the series on Liver and 233 mL/min/kg in the series with Plasma. Also, the inhibitory constant (Ki) was 0.027 µM in series [2], 0.11 µM in [4], 0.034 µM in [6] and 0.038 µM in [8]. For the same molecule, in series [5], the Papp came to 22 ×10⁻⁶ cm/s. In the series on Mus musculus, this molecule displayed a fAUC of 0.53 µM·h.

`Cc1[nH]c(-c2cc(NS(C)(=O)=O)ccc2Oc2ccccc2)c2c1C(=O)CCC2`: the values for the half-maximal effective concentration (EC50) (with MX1; in series [9]) were 0.16 µM and 0.051 µM, respectively. Also, the IC50 was 10 µM in [1], above 10 µM in series [3], 10 µM in series [7] and above 10 µM against Protein polybromo-1. The results for the CL free in the series on Liver and with Plasma were 917 mL/min/kg and 1400 mL/min/kg, respectively. The inhibitory constant (Ki) amounted to 0.014 µM in series [2], 0.035 µM in series [4], 0.018 µM in [6] and 0.038 µM in [8]. Besides, the Papp in series [5] turned out to be 27 ×10⁻⁶ cm/s. The fAUC in the series with Mus musculus was 0.09 µM·h.

As to `Cn1cc(-c2cc(S(C)(=O)=O)ccc2Oc2ccc(F)cc2F)c2cc[nH]c(=O)c21`, the values for the concentration for a half-maximal effect (EC50) (in the series with MX1; in [9]) were 0.11 µM and 0.15 µM, respectively. Moreover, the IC50 in [1] was above 10 µM; in [3], above 10 µM; in series [7], 10 µM; against Protein polybromo-1, above 10 µM. Moreover, the values for the CL free in the series with Liver and in the series on Plasma were 200 mL/min/kg and 267 mL/min/kg, respectively. The inhibition constant (Ki) came to 0.16 µM in series [2], 0.29 µM in series [4], 0.077 µM in series [6] and 0.28 µM in [8]. In addition, the Papp in series [5] turned out to be 35 ×10⁻⁶ cm/s. In addition, the fAUC in the series on Mus musculus worked out at 0.86 µM·h.

(Values after ChEMBL document CHEMBL4038268, “Methylpyrrole inhibitors of BET bromodomains” (Bioorg Med Chem Lett, 2017).)
